This sample holds only a part of the variants without activity. A value given as a limit tells only on which side of the number the result lay.

B1: tRNA (parent)
chain: GUUCCGUUGGCGUAAUGGUAACGCGUCUCCCUCCUAAGGAGAAGACUGCGGGUUCGAGUCCCGUACGGAACG

In the data set the parent is B1. Kind of data set: yeast fitness relative to wild type (ratio to wild type); higher = fitter; tRNA-Arg(CCU), competitive growth, 37 C, YPD. The gist of the method: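 For this measurement, the tRNA-Arg(CCU) gene was varied by chemical synthesis at a 3% per-site mutation rate across 69 sites, and each variant was placed at the native genomic locus in Saccharomyces cerevisiae. The pooled strains went through a 24-hour competition in YPD at 37°C in six parallel replicates, with amplicons from start and end populations read by 100-nucleotide paired-end sequencing. Darwinian fitness relative to wild type followed from the change in each genotype's frequency. Genotypes needed ≥ 100 starting reads, and estimates < 0.5 were set to 0.5.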
For the variant GUUCUGUUGGCGUAAUGGUAACCCGCCUCCCACCUAAGGAGUAGACUGCGGGUUCGAGUCCCGUCCGGAACG [C5U G23C U26C U32A A42U A65C], the yeast fitness is ≤ 0.5. As for GUUCCGUUGGCGUAGUGGUAACGCGUCUCCGUCCUAAGGUGAAGACUGCGGGUUCGAGUGCCGUACAGAACG [A15G C31G A40U C60G G67A], the yeast fitness was 0.529. Consider GUUCCGUUGGCGUAAUGGUAACGCGUCUCCCUCCUAAGGUGAAGACAGCGGGUUCGAGUCCCGUACGGAACG [A40U U47A], for which the yeast fitness turned out to be 0.856.

Take GUUCAGUUGGCGUAAUGGUAACGCGUCUCCCUCCUAAGGCGAAGAUUGCGGCUUCGAGUCCCGUACGGAACG [C5A A40C C46U G52C]: the yeast fitness was 0.547.

Regarding GUUCUGCUGGCGUAAUGGUAACGCGUCUCCCUCCUAAGGUGAAGACUGCGGGUUCGAGACCCGUUCGAAACG [C5U U7C A40U U59A A65U G68A], the yeast fitness came to 0.649. With GUUCCGUUGGCGUAAUCGUAAGGAGUCUCCCUCCUAAGGAGAAGACUGCGGGUUCGAGUCCAGUACGGACCG [G17C C22G C24A C62A A70C] the figure was 0.57; with GUUCCGUUGGCGUAAUGCUAACGUGUCUCCCUCCUAAGGAGAAGACUGCGGGUUCGAGUCCCGUAUGGAACG [G18C C24U C66U], ≤ 0.5; with GUUCCGUUGGCGUAAUGGUAACGCGUCUCCCUCCUAAGGCGAAGACUCCGGGUUCGAGCCCCGUACGGAACG [A40C G48C U59C], ≤ 0.5. Take GUUCCGUUGGCGUAAUGGUGACGGGUCUCCCCCCUAAGGAGAAGACUGCGAGUUCGAGUCCCGUACGGAACG [A20G C24G U32C G51A]: the yeast fitness was ≤ 0.5. For the variant GUCUCGUUGGCGUAAUGGUAACGCGUUUCACUCCUAAGGACAAGACUGAGGGUUGGAGUCACGUACGGAACG [U3C C4U C27U C30A G41C C49A C55G C61A], the yeast fitness is ≤ 0.5.

On to GUUCCGUUGGCGUAAUGGUAACGCGUCUCCUUCCUAAGGAGAAGACUGCGAGUUCGAGUCCCGUACGGAACG [C31U G51A], for which the yeast fitness is 0.892.

Consider GUUCCGUUAGCGUAAUGGUAACGCGUCUCCCUCCUAAGGAGAAGACUGCGGGUUGCAGUCCCGUACGGAACG [G9A C55G G56C], for which the yeast fitness is ≤ 0.5. For GUUCGGUUGGCGUAAUAGUAACGCGCCUCCCUCCUAAGGAGAAGACUGCGGGUUCGAGUCCCGUACGGACCG [C5G G17A U26C A70C] the value was ≤ 0.5.

Consider GUUCCGUUGGCGUAACGGUUACGCAUCCCGCUCCUAAGGAGAAGACUGCGGGUUCGAGUCCCGUACGGAACG [U16C A20U G25A U28C C30G], for which the yeast fitness is ≤ 0.5.

With GUUCCGUUGGUGUAAUCGUAUCGCGUCUCCCUCCUAAGGAGAAGACUGCGGGUUCAAGUCCCGUACGGAACG [C11U G17C A21U G56A], the yeast fitness was ≤ 0.5. For GUUCGGUUGGCGUAAUGGUAACGCGUCUCCCUCCUAAGCAGAAGACUGCGGGUUCGAGUCCCGUACGGUACG [C5G G39C A69U] the value was 0.538. With GUUCCGUCGGCGUAAUGGUAACGCGAAUCCCUCCUAAGGAGAAGACUGCGGGUUCGAGUCCCGUACGGAACG [U8C U26A C27A] the figure was ≤ 0.5. In the case of GUUCCGUUGGCGUAAUGGUAACGCAUCUCCUUCCUAAGGAGAAGACGGCGGGUUAGGGUCCCGUCCGGACCG [G25A C31U U47G C55A A57G A65C A70C], the yeast fitness was ≤ 0.5. Consider GUUUCGUUGGUGUAAUGGUAACCCGUCUCCCUCCUAUGGAGAAAACUGCGGGUUCGAGUCCCGUACGGAACG [C4U C11U G23C A37U G44A], for which the yeast fitness was ≤ 0.5. For GUUCGGUUGGCGUAAUGGUAACGCGUCUCGCUCCUAAGGAGAAGACUGCGGGUUCGAGUCCCGUACGGAACG [C5G C30G] the value was 0.523. With GUUCCGUUGGCGUAAUGGUAACGCGUCUGCCUCCUAAGGUGAAGACUGCGGGUUCGAGUCCCGUAGGGAACG [C29G A40U C66G] the figure was 0.551.

Take GUUACGUUGGCGUAAUGGUCACGCGUUUCCCUCCUAAGGAGAAGACUGCGGGUUCGAGUCCCGUACGGAACG [C4A A20C C27U]: the yeast fitness came out at 0.636. For GUUCCGUUGGCGUAAAGGUAACGCGUCUCCAUCGUAAGGAGAAGACUGCGGGUUCGAGUUCCGUACGUAACG [U16A C31A C34G C60U G68U], the yeast fitness was ≤ 0.5. Consider GUUCCGUUGGCGUAAUGGUAACGCGUAUCCCUCCUAAGCAGAAGACUGCGGGUUGGAGUCCCGUACGGACCG [C27A G39C C55G A70C], for which the yeast fitness was ≤ 0.5.

Consider GUUCCGUUGGUGUAAUGGUAACGGGUCUCCCUACUAAGGCGAAGACUGCGGGUUCGAGUCCCGUAUGGAACG [C11U C24G C33A A40C C66U], for which the yeast fitness is 0.743.

On to GUUCGGUUGGAGUGAUGGUAACGCCUCUGCCUCCUAAGGAGAAGACUGCGGGUUCGAGUCCCGUACGGAACG [C5G C11A A14G G25C C29G], for which the yeast fitness turned out to be 0.517.

As for GUUCCGAUGGCGUAAUGGGAACGCGUCUCCCUCCUAAGGAGAAGACUGCGGGUUCGAGUCCCGUACGGAGCG [U7A U19G A70G], the yeast fitness is ≤ 0.5.

For the variant GUUCCGUUGGCGUAAGGGUAACGCGUCUCCCUCGUACGGAGAAGACUGCGGGUUCGAGUCCCGUACGGAACG [U16G C34G A37C], the yeast fitness was found to be 0.706. With GUUCAGUUGGCGUAAUGGUAACGCGUCUCCCUCCUAAGGAGAAGACUGCGGGUUCGAGUUCCGUACGGAGCG [C5A C60U A70G] the figure was ≤ 0.5; with GUUCCGUUGGCGUAAUGGUAACGCGUCUCCCGCCUAAGGAGAAGACUGCGGGUUCGAAUCCCGUACGGAACG [U32G G58A], 0.609; with GUUCCGUUGGCGUAAUGGUACAGCGCCUCCCUCCCAAGGAGAAGACUGCGGGUUCGAGUCCCGUACGGAACG [A21C C22A U26C U35C], ≤ 0.5. For GUUCCGUUGGCGUAAUGGCAAAACGUCUCCCUCUUAAGGAGAAGACUGCGGGUUCGCGUCCCGUAUGGCACG [U19C C22A G23A C34U A57C C66U A69C], the yeast fitness is ≤ 0.5. For GUUCCGUUCGCGUAAUGGUAACGCGUAUCCCUACUAAGGAGAAGACUGCGGGUUCGAGUCCCAUACGGAGCG [G9C C27A C33A G63A A70G] the value was ≤ 0.5. With GUUCCGUUGGCGUAAUGGUAACGCGUCUCCCUCCUAAGGAGAAGGUUGCGCGUUCGAGUCCCGUACCGAACG [A45G C46U G51C G67C] the figure was ≤ 0.5; with GUUCCGUUGGCGUAAUGGUAACGCGUCUCCCUCCUAAGGAGAAGACUGCGAGUUCGAAUCCCGUACGGAACG [G51A G58A], 0.967. With GUUCCGUUGGCGUAAUGGUAACGCGUCUCGCUCCUAAGGAGAAGAAGGAGGAUUCGACUCCCGGGCGGGACG [C30G C46A U47G C49A G52A G58C U64G A65G A69G] the figure was ≤ 0.5; with GUUCCGUUGGCGUAAUGGUAACGCGUCUCCCUCCUAAGGACGAGACUGCGAGUUCGAGUCCCGUACGGCACG [G41C A42G G51A A69C], ≤ 0.5; with GUUCCGUUGGCGUAAUGGUAACGCGUCUCCCUCCUAAGCAGGAGACUGCGGGUUCGAGUCCCGUACGGAACG [G39C A42G], 0.653.

(Values after the RNAGym collection of RNA variant scans (doi:10.1126/science.aae0568).)
